Only some compounds are listed: those with a hit (about 1.9% of all), similar ones and a draw of the others.
Efflux pump inh – inhibitors of Candida efflux pumps in yeast, primary screen, S. cerevisiae, Nile Red, multiplex; S. cerevisiae Candida pump triplex; 0.44% of 330,000 active; inhibition, % at 10 µM; AID 485275, 2010;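 active = plate passing quality check with inhibition over a set limit, or well fluorescence over plate mean plus 4 SD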;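 also: Nile Red retained in pooled yeast measured as flow cytometry median fluorescence; 0% = buffer negative control and 100% = Enniatin B positive control; higher means more Nile Red kept so more efflux inhibition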
ARFGAP1 inh – inhibitors of rat ARFGAP1 GAP activity, primary screen, biochemical, fluorescence polarization, GDP tracer; ADP-ribosylation factor GTPase-activating protein 1 (Rattus norvegicus), Q62848; Arfgap1-stimulated ARF1 GTP hydrolysis, GDP FP detection; inhibition, % at 16.5 µM; 0.26% of 360,000 active; AID 651572, 2012;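 active = inhibition above a per-plate limit, mean inhibition of low control wells plus 3 SD, cut at about 25% in these data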;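 also: 0% = DMSO wells with enzyme and 100% = wells lacking Arfgap1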
Target sequence (Q62848 1-136 limits assumed): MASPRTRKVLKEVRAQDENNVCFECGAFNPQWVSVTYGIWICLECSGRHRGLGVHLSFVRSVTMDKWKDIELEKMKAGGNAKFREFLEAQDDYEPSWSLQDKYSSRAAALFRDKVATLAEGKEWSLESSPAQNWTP
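Material: rat Arfgap1 GAP domain (His6, aa 1-136), purified enzyme. Also added: human ARF1(Δ1-17)-GTP substrate. Compound dosing: 16.5 µM single point, 1.26% DMSO. Timing: enzyme reaction 120 min at 25 °C after 20 min preincubation. Signal: GDP detection by fluorescence polarization. Read-out basis: percent inhibition of GAP-stimulated GDP formation, scaled between DMSO and no-Arfgap1 medians.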
FGF22 binding – binders of human FGF22 protein, primary screen, FGF22 synaptogenesis inhibitor project, biophysical, thermal shift, single point | AID 651658, 2012 | 1.5% of 340,000 active | recombinant FGF22 thermal shift, SYPRO orange fluorescence; percent of sucrose octasulfate shift, DMSO zero | activity (Tm shift, normalised), % at 9.99 µM;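 active = mean Tm shift, scaled 0 neutral to 100 positive control, at about 1.3% or above, every replicate too, limit read from the data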
Target sequence (Q9HCT0 whole entry, looked up): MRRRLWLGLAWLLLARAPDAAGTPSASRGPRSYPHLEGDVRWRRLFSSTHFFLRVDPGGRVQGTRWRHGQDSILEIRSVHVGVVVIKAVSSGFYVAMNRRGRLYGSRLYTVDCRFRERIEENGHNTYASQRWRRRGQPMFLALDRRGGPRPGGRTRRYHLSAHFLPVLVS
Rtt109 Vps75 – inhibitors of C. albicans Rtt109/Vps75 HAT, primary screen, biochemical, ThioGlo CoA-SH fluorescence, plate reader; Histone acetyltransferase RTT109 (Candida albicans (strain SC5314 / ATCC MYA-2876)), …; AID 540336, 2011; 0.16% of 330,000 active; purified Rtt109/Vps75, 4 h; inhibition, % at 34.9 µM;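 active = inhibition of at least 50% in every replicate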
ASAP1 GAP inh – inhibitors of human ASAP1 ArfGAP activity, primary screen, biochemical, fluorescence polarization; Arf-GAP with SH3 domain, ANK repeat and PH domain-containing protein 1 (Homo sapiens), …; ASAP1-stimulated ARF1 GTP hydrolysis, GDP FP detection; inhibition, % at 16.5 µM; 0.19% of 360,000 active; in the data active = inhibition above about 25%;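 also: 0% = vehicle with enzyme and substrate and 100% = no enzyme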
Target sequence (Q9ULH1 325-724 limits assumed): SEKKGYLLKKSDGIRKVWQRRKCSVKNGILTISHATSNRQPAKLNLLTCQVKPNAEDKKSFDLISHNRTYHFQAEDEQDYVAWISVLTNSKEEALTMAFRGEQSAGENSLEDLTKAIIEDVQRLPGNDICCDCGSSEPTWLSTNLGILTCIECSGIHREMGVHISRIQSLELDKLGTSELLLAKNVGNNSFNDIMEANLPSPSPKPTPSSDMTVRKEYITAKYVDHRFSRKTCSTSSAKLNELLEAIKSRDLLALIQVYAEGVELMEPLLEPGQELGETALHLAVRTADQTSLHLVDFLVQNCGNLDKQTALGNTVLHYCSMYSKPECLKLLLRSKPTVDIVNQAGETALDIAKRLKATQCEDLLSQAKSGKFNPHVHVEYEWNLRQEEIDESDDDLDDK
Starred values were filed as active, the others as inactive; ? = inconclusive; . = no result given.

SMILES | Efflux pump inh | ARFGAP1 inh | FGF22 binding | Rtt109 Vps75 | ASAP1 GAP inh
COc1ccc(Br)cc1/C=C/C(=O)NCC(=O)O | -0.2 | 15.8 | 43.5* | 0.9 | -3.1
O=[N+]([O-])c1cc2c(cc1CN1CCN(c3ccccc3F)CC1)OCO2 | 0.1 | -0.2 | 0.0 | -0.5 | -4.4
COc1ccc(Nc2nc(N)nc(CSc3nccn3C)n2)cc1 | 0.1 | 4.9 | 43.6* | 0.8 | 14.4
Cc1nc2c(oc3ccccc32)c(=O)o1 | 0.1 | 18.1 | . | 5.1 | 2.0
COc1ccc(/C=C/C(=O)c2ccc(O)cc2)cc1 | -0.1 | -4.1 | 1.5* | 14.5 | -2.7
COc1ccc(C2Nc3ccc4ccccc4c3-c3c2c(=O)oc2ccccc32)cc1 (configuration not stated) | 1.7* | 12.6 | . | 38.5 | 5.3
Cc1cccc(NC(=O)CN2C(=O)S/C(=C\c3cccn3-c3cccc(C(=O)O)c3)C2=O)c1 | 0.2 | -15.0 | 43.4* | -4.7 | -16.4
COc1ccc(CNC(=S)NCc2ccc(OC(C)C)cc2)cc1 | 0.0 | 5.3 | 43.2* | -3.0 | 6.6
O=S(=O)([N-]c1nc2ccccc2nc1-[n+]1ccccc1)c1ccc(F)cc1 | -0.2 | -0.6 | 44.7* | 7.0 | 12.7
COc1cc(SC)ccc1C(=O)Nc1ccccc1 | 0.0 | 4.5 | . | -13.9 | 13.6
Cn1cc(Cl)c(-c2n[nH]c(=S)n2C2CCCCC2)n1 | 0.0 | 4.4 | 0.7 | 5.8 | -2.7
O=S(=O)(c1ccc(Cl)cc1Cl)n1ccc2cccnc21 | -0.1 | -3.0 | 43.2* | -3.4 | 8.0
COc1ccc(CC2(CO)CCN(Cc3cnc(-c4ccccc4C)nc3)CC2)cc1 | 0.0 | 3.6 | 44.1* | 12.6 | 6.6
COc1ccc(NC(=O)CN2C(=O)N(C)Cc3ccccc32)c(C)c1 | 0.2 | 4.1 | 44.1* | 18.1 | -4.8
S=C(NCCc1ccc(Cl)cc1)NC1CC1 | 0.0 | -3.9 | 44.1* | 5.1 | 7.9
O=C(Nc1cc(S(=O)(=O)N2CCCC2)ccc1Cl)C1=COCCO1 | 0.1 | -7.2 | . | -0.5 | -5.2
Cc1ccc(CN2CCC(c3cc(-c4ccc(Cl)cc4)n[nH]3)CC2)cc1 | 0.4 | 6.5 | -0.2 | . | 8.6
NC(=O)CSc1nccn1Cc1ccc2c(c1)OCO2 | -0.2 | -4.8 | 0.0 | 0.4 | 0.5
Cc1ccccc1-c1csc(C(O)c2cccnc2)n1 (configuration not stated) | . | 3.0 | 0.0 | . | 2.9
CCOc1cc(/C=N/Nc2nc(N3CCCCC3)nc(N3CCCCC3)n2)ccc1OC(=O)c1ccco1 | 0.5 | 6.1 | 43.0* | -0.1 | -3.4
CCOC(=O)c1c(C)[n+]([O-])c2ccc3c(non3O)c12 | 0.1 | 14.3 | 44.2* | -6.2 | 1.5
CN(C)c1nc(NCc2ccccc2)nc(SCC(=O)Nc2ccc(Cl)c(Cl)c2)n1 | 0.0 | 15.9 | . | -2.5 | 5.2
COc1ccc(-c2cc(C(=O)N(C)Cc3nc4ccccc4c(=O)[nH]3)c3ccccc3n2)cc1OC | 0.5 | -2.7 | 44.4* | 10.5 | 6.5
N#CCCN1CCN(C2=NC(=O)/C(=C\c3cccs3)S2)CC1 | -0.1 | 5.1 | 44.1* | ? | 5.3
CNS(=O)(=O)c1ccc(NC(=O)c2cnn3c(C(F)F)cc(-c4ccccc4)nc23)cc1 | 0.0 | 1.2 | 43.0* | -5.4 | 5.1
SMILES | Efflux pump inh | ARFGAP1 inh | FGF22 binding | Rtt109 Vps75 | ASAP1 GAP inh
CCOC(=O)c1ccc(-c2ccc(CO)o2)cc1 | 0.0 | -1.2 | . | 1.6 | 5.7
O=C(O)C1Cc2ccccc2CN1C(=O)COc1ccc(Cl)cc1 (configuration not stated) | -0.2 | -9.4 | 43.3* | -1.5 | -2.2
Cc1ccc(Cl)cc1NC(=O)CCCN1C(=O)c2cccnc2C1=O | 0.1 | 0.1 | 0.4 | -5.2 | -12.4
CN(C(=O)c1ccccc1C(=O)OCC(=O)NCc1ccccc1)C1CCCCC1 | 0.1 | 9.8 | 0.0 | 2.8 | -2.8
COc1ccc(CNC(=O)C/C(C)=N/NC(=O)COc2ccc(C)cc2Br)cc1 | 0.1 | 7.2 | 43.1* | 0.0 | -16.7
CS(=O)(=O)c1ccc(Cl)c(NC(=O)c2cccc(N3C(=O)CCC3=O)c2)c1 | -0.2 | -4.0 | -0.2 | 2.7 | 0.5
CCOC(=O)C1=C(C)NC(C)=C(C(=O)OCC)C1c1cn(-c2ccccc2)nc1-c1ccco1 | 0.1 | 12.5 | . | -1.7 | -13.2
CCC(c1nc2ccccc2[nH]1)n1c(-c2ccc3cc[nH]c3c2)nc2ccccc21 (configuration not stated) | . | -2.7 | 1.5* | . | 6.3
COc1cccc(S(=O)(=O)N2CC[C@H]3[C@@H](CO)N(C)c4ccc(C#Cc5ccc(F)cc5)cc4[C@H]32)c1 | . | . | 0.1 | . | .
CC(C)(C)c1nc(SCC(=O)N2CC(=O)Nc3ccccc32)c2ccccc2n1 | 0.0 | -9.4 | 43.5* | 3.1 | 0.7
CC(C(=O)O)n1ncc2ccccc2c1=O (configuration not stated) | -0.1 | -13.2 | 0.1 | -24.7 | 3.0
CCCCc1nnn2c1C1c3cc(-c4cccnc4)ccc3CCN1C(=O)C2 (configuration not stated) | . | 12.5 | -0.4 | . | -2.5
CCCn1c(SCC(=O)Nc2cc(C)on2)n[nH]c1=O | 0.3 | -16.3 | 0.0 | -11.2 | -14.3
Cc1cccc(NC(=O)C2CCCN(S(=O)(=O)c3c(C)nn(C)c3C)C2)n1 (configuration not stated) | -0.3 | -1.1 | -0.1 | -7.6 | -15.7
COc1cccc(CN2CCN(Cc3[nH]c4ccccc4c3C)CC2CCO)c1 (configuration not stated) | 0.1 | 7.5 | 43.0* | . | 8.3
COc1cc(/C=N/NC(=O)c2ccc(O)cc2)ccc1Oc1ccc([N+](=O)[O-])cn1 | 0.1 | 5.3 | 44.0* | 5.7 | 6.6
COc1ccc(C2=NOC(Cn3c(Cc4ccc(Cl)cc4)nc4c3c(=O)n(C)c(=O)n4C)C2)cc1 (configuration not stated) | -0.1 | 1.6 | . | -3.3 | -14.5
NC(=O)[C@@H]1CCCN1Cc1nc(Cc2ccccc2F)no1 | 0.2 | -8.6 | 0.1 | -4.7 | 4.3
COc1ccc(CCn2c(-c3ccccc3)nc3c(c(=O)c4ccccc4n3C)c2=O)cc1 | 0.0 | 13.1 | . | . | 7.6
COc1ccc2c(C=O)cn(C)c2c1 | 0.0 | 5.0 | 43.0* | 6.4 | -11.9
N#C/C(=C\C=C\c1ccccc1)C(=O)Nc1ccccc1 | 0.0 | -1.6 | 44.2* | -1.0 | 6.7
NC(=O)c1cc(-c2ccccc2)sc1NC(=O)CN1CCCCC1 | 0.1 | 4.9 | 43.0* | . | 13.1

Compound activity as filed in PubChem.
